Tested on: HEK-293T
Assay: Multiplex assay against HEK293T
Assay type: toxicity, cell-based
Conditions: human
Outline: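 Cells stained live at seeding with Hoechst33342, BioTracker Green Microtubule Cytoskeleton Dye, MitoTracker Red and Annexin V Alexa Fluor 680 were imaged on a CQ1 microscope at 37°C and 5% CO2 after compound addition. Their classification by CellPathfinder machine-learning gating ran from Hoechst high-intensity objects versus normal cells, to healthy, pyknosed or fragmented nuclei among normal cells, to mitotic or apoptotic among pyknosed cells. Tubulin, mitochondrial-mass and membrane-permeability phenotypes are per cents of healthy-nucleus cells.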

[1] = 12 h, 1 µM, compound concentration 1 uM, replicate 1
[2] = 12 h, 1 µM, compound concentration 1 uM, replicate 2
[3] = 12 h, 10 µM, compound concentration 10 uM, replicate 1
[4] = 12 h, 10 µM, compound concentration 10 uM, replicate 2
[5] = 24 h, 1 µM, compound concentration 1 uM, replicate 1
[6] = 24 h, 1 µM, compound concentration 1 uM, replicate 2
[7] = 24 h, 10 µM, compound concentration 10 uM, replicate 1
[8] = 24 h, 10 µM, compound concentration 10 uM, replicate 2
[9] = 48 h, 1 µM, compound concentration 1 uM, replicate 1
[10] = 48 h, 1 µM, compound concentration 1 uM, replicate 2
[11] = 48 h, 10 µM, compound concentration 10 uM, replicate 1
[12] = 48 h, 10 µM, compound concentration 10 uM, replicate 2

## CN(C)C/C=C/C(=O)Nc1ccc(C(=O)N2CCCC(Nc3ncc(Cl)c(-c4c[nH]c5ccccc45)n3)C2)cc1 (stereo not given)
[1]
  Population Apoptotic (%): 46%
  Population Fragmented Nuclei (%): 8%
  Population Healthy Nuclei (%): 55%
  Population Hoechst High Intensity Objects (%): 30%
  Population Membrane Permeable-Phenotype (%): 0%
  Population Mitochondria Different-Phenotype (%): 87%
  Population Mitotic Cells (%): 53%
  Population Normal (%): 69%
  Population Pyknosed Nuclei (%): 35%
  Population Tubulin-Different-Phenotype (%): 69%
  Total Cell Count: 227
[2]
  Population Apoptotic (%): 63%
  Population Fragmented Nuclei (%): 6%
  Population Healthy Nuclei (%): 64%
  Population Hoechst High Intensity Objects (%): 23%
  Population Mitochondria Different-Phenotype (%): 89%
  Population Mitotic Cells (%): 36%
  Population Normal (%): 76%
  Population Pyknosed Nuclei (%): 29%
  Population Tubulin-Different-Phenotype (%): 70%
  Total Cell Count: 231
[3]
  Population Apoptotic (%): 62%
  Population Fragmented Nuclei (%): 12%
  Population Healthy Nuclei (%): 57%
  Population Hoechst High Intensity Objects (%): 35%
  Population Membrane Permeable-Phenotype (%): 0%
  Population Mitochondria Different-Phenotype (%): 95%
  Population Mitotic Cells (%): 37%
  Population Normal (%): 64%
  Population Pyknosed Nuclei (%): 30%
  Population Tubulin-Different-Phenotype (%): 79%
  Total Cell Count: 269
[4]
  Population Apoptotic (%): 77%
  Population Fragmented Nuclei (%): 7%
  Population Healthy Nuclei (%): 64%
  Population Hoechst High Intensity Objects (%): 29%
  Population Mitotic Cells (%): 22%
  Population Normal (%): 70%
  Population Pyknosed Nuclei (%): 28%
  Population Tubulin-Different-Phenotype (%): 81%
  Total Cell Count: 181
[5]
  Population Apoptotic (%): 72%
  Population Fragmented Nuclei (%): 15%
  Population Healthy Nuclei (%): 62%
  Population Hoechst High Intensity Objects (%): 27%
  Population Membrane Permeable-Phenotype (%): 0%
  Population Mitochondria Different-Phenotype (%): 85%
  Population Mitotic Cells (%): 27%
  Population Normal (%): 72%
  Population Pyknosed Nuclei (%): 22%
  Population Tubulin-Different-Phenotype (%): 74%
  Total Cell Count: 222
[6]
  Population Apoptotic (%): 74%
  Population Fragmented Nuclei (%): 9%
  Population Healthy Nuclei (%): 67%
  Population Hoechst High Intensity Objects (%): 26%
  Population Mitochondria Different-Phenotype (%): 89%
  Population Mitotic Cells (%): 25%
  Population Normal (%): 73%
  Population Pyknosed Nuclei (%): 23%
  Population Tubulin-Different-Phenotype (%): 70%
  Total Cell Count: 207
[7]
  Population Apoptotic (%): 74%
  Population Fragmented Nuclei (%): 19%
  Population Healthy Nuclei (%): 55%
  Population Hoechst High Intensity Objects (%): 49%
  Population Membrane Permeable-Phenotype (%): 0%
  Population Mitochondria Different-Phenotype (%): 96%
  Population Mitotic Cells (%): 25%
  Population Normal (%): 50%
  Population Pyknosed Nuclei (%): 24%
  Population Tubulin-Different-Phenotype (%): 52%
  Total Cell Count: 314
[8]
  Population Apoptotic (%): 88%
  Population Fragmented Nuclei (%): 10%
  Population Healthy Nuclei (%): 68%
  Population Hoechst High Intensity Objects (%): 34%
  Population Mitochondria Different-Phenotype (%): 98%
  Population Mitotic Cells (%): 11%
  Population Normal (%): 65%
  Population Pyknosed Nuclei (%): 20%
  Population Tubulin-Different-Phenotype (%): 77%
  Total Cell Count: 197
[9]
  Population Apoptotic (%): 67%
  Population Fragmented Nuclei (%): 16%
  Population Healthy Nuclei (%): 59%
  Population Hoechst High Intensity Objects (%): 30%
  Population Membrane Permeable-Phenotype (%): 0%
  Population Mitochondria Different-Phenotype (%): 79%
  Population Mitotic Cells (%): 32%
  Population Normal (%): 69%
  Population Pyknosed Nuclei (%): 23%
  Population Tubulin-Different-Phenotype (%): 71%
  Total Cell Count: 239
[10]
  Population Apoptotic (%): 81%
  Population Fragmented Nuclei (%): 6%
  Population Healthy Nuclei (%): 65%
  Population Hoechst High Intensity Objects (%): 26%
  Population Mitochondria Different-Phenotype (%): 95%
  Population Mitotic Cells (%): 18%
  Population Normal (%): 73%
  Population Pyknosed Nuclei (%): 27%
  Population Tubulin-Different-Phenotype (%): 74%
  Total Cell Count: 184
[11]
  Population Apoptotic (%): 55%
  Population Fragmented Nuclei (%): 62%
  Population Healthy Nuclei (%): 14%
  Population Hoechst High Intensity Objects (%): 67%
  Population Membrane Permeable-Phenotype (%): 0%
  Population Mitochondria Different-Phenotype (%): 100%
  Population Mitotic Cells (%): 44%
  Population Normal (%): 32%
  Population Pyknosed Nuclei (%): 23%
  Population Tubulin-Different-Phenotype (%): 23%
  Total Cell Count: 361
[12]
  Population Apoptotic (%): 80%
  Population Fragmented Nuclei (%): 47%
  Population Healthy Nuclei (%): 30%
  Population Hoechst High Intensity Objects (%): 58%
  Population Mitochondria Different-Phenotype (%): 94%
  Population Mitotic Cells (%): 20%
  Population Normal (%): 41%
  Population Pyknosed Nuclei (%): 21%
  Population Tubulin-Different-Phenotype (%): 57%
  Total Cell Count: 277

Reference: ChEMBL document CHEMBL5058577, “EUbOPEN Chemogenomics Library 2 (Multiplex)” (2022)
